From ChEMBL document CHEMBL3244382, “Structural requirements for antileukemic activity among the naturally occurring and semisynthetic maytansinoids” (J Med Chem, 1978)
Values after ≈ are worked out from the molar mass of the structure shown. Active and inactive are the calls of the source.

Columns and labels:
[1] = test system: Mus musculus; experiment: Toxicity in PS mouse allografted with mouse P388 cells assessed as change in body weight at 200 ug/kg relative to control; assay type: organism-based; conditions: in vivo, 0.2 mg/kg
Procedure, shortened: (§1)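 P388 (PS) leukemia in mice, 6 mice per dose group. Weight change is the difference in grams between treated and control animals. Survivors are recorded on toxicity day, normally 4 days after the first injection.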

[2] = biological target: Tubulin (Homo sapiens) (UniProt P68371+Q9H4B7+P0DPH7+P68366+Q13509+Q71U36+P04350+Q3ZCM7+P07437+P68363+Q9BQE3+Q6PEY2+Q13885+Q9BVA1+Q9BUF5); experiment: Inhibition of brain tubulin polymerization (unknown origin) at 37 degC by spectrophotometry
[3] = test system: P388; experiment: Antitumor activity against mouse P388 cells allografted in PS mouse assessed as median survival time at 200 ug/kg relative to control; assay type: functional
Procedure, shortened: (§2)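 P388 leukemia (PS) in mice, six mice started per dose group. Read-out is T/C: median survival time of the treated group divided by that of the untreated control group, expressed as a percent. The NIH protocol counts a compound as active when T/C > 125%.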

[4] = test system: Mus musculus; experiment: Toxicity in PS mouse allografted with mouse P388 cells assessed as change in body weight at 400 ug/kg relative to control; assay type: organism-based; conditions: in vivo, 0.4 mg/kg; procedure, shortened: as §1
[5] = test system: Mus musculus; experiment: Toxicity in PS mouse allografted with mouse P388 cells assessed as survival at 200 ug/kg after 4 days; assay type: organism-based; conditions: in vivo, 0.2 mg/kg, 96 h
Procedure, shortened: (§3)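 PS (P388) leukemic mice, six started per dose group. Toxicity scored as survivors on the toxicity day over the number of mice started. The toxicity day is normally 4 days after the first injection.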

[6] = test system: Mus musculus; experiment: Toxicity in PS mouse allografted with mouse P388 cells assessed as survival at 50 ug/kg after 4 days; assay type: organism-based; conditions: in vivo, 0.05 mg/kg, 96 h; procedure, shortened: as §3
[7] = test system: Mus musculus; experiment: Toxicity in PS mouse allografted with mouse P388 cells assessed as change in body weight at 50 ug/kg relative to control; assay type: organism-based; conditions: in vivo, 0.05 mg/kg; procedure, shortened: as §1
[8] = test system: P388; experiment: Antitumor activity against mouse P388 cells allografted in PS mouse assessed as median survival time at 400 ug/kg relative to control; assay type: functional; procedure, shortened: as §2
[9] = test system: P388; experiment: Antitumor activity against mouse P388 cells allografted in PS mouse assessed as median survival time at 50 ug/kg relative to control; assay type: functional; procedure, shortened: as §2
[10] = test system: Mus musculus; experiment: Toxicity in PS mouse allografted with mouse P388 cells assessed as survival at 100 ug/kg after 4 days; assay type: organism-based; conditions: in vivo, 0.1 mg/kg, 96 h; procedure, shortened: as §3
[11] = test system: Paracentrotus lividus; experiment: Antimitotic activity against sea urchin eggs assessed as drug level causing inhibition of mitosis; assay type: functional; conditions: Egg
[12] = test system: P388; experiment: Antitumor activity against mouse P388 cells allografted in PS mouse assessed as median survival time at 100 ug/kg relative to control; assay type: functional; procedure, shortened: as §2
[13] = test system: Mus musculus; experiment: Toxicity in PS mouse allografted with mouse P388 cells assessed as survival at 400 ug/kg after 4 days; assay type: organism-based; conditions: in vivo, 0.4 mg/kg, 96 h; procedure, shortened: as §3
[14] = test system: Mus musculus; experiment: Toxicity in PS mouse allografted with mouse P388 cells assessed as change in body weight at 100 ug/kg relative to control; assay type: organism-based; conditions: in vivo, 0.1 mg/kg; procedure, shortened: as §1
[15] = test system: KB; experiment: Cytotoxicity against human KB cells; assay type: functional; conditions: read-out: ED50 (the source's name)
[16] = test system: P388; experiment: Antitumor activity against mouse P388 cells allografted in PS mouse assessed as median survival time at 3.1 ug/kg relative to control; assay type: functional; procedure, shortened: as §2
[17] = test system: P388; experiment: Antitumor activity against mouse P388 cells allografted in PS mouse assessed as median survival time at 25 ug/kg relative to control; assay type: functional; procedure, shortened: as §2
[18] = test system: Mus musculus; experiment: Toxicity in PS mouse allografted with mouse P388 cells assessed as change in body weight at 6.2 ug/kg relative to control; assay type: organism-based; conditions: in vivo, 0.0062 mg/kg; procedure, shortened: as §1
[19] = test system: P388; experiment: Antitumor activity against mouse P388 cells allografted in PS mouse assessed as median survival time at 6.2 ug/kg relative to control; assay type: functional; procedure, shortened: as §2
[20] = test system: Mus musculus; experiment: Toxicity in PS mouse allografted with mouse P388 cells assessed as change in body weight at 3.1 ug/kg relative to control; assay type: organism-based; conditions: in vivo, 0.0031 mg/kg; procedure, shortened: as §1
[21] = test system: Mus musculus; experiment: Toxicity in PS mouse allografted with mouse P388 cells assessed as change in body weight at 1.6 ug/kg relative to control; assay type: organism-based; conditions: in vivo, 0.0016 mg/kg; procedure, shortened: as §1
[22] = test system: Mus musculus; experiment: Toxicity in PS mouse allografted with mouse P388 cells assessed as change in body weight at 25 ug/kg relative to control; assay type: organism-based; conditions: in vivo, 0.025 mg/kg; procedure, shortened: as §1
[23] = test system: P388; experiment: Antitumor activity against mouse P388 cells allografted in PS mouse assessed as median survival time at 1.6 ug/kg relative to control; assay type: functional; procedure, shortened: as §2
[24] = test system: Mus musculus; experiment: Toxicity in PS mouse allografted with mouse P388 cells assessed as survival at 12.5 ug/kg after 4 days; assay type: organism-based; conditions: in vivo, 0.0125 mg/kg, 96 h; procedure, shortened: as §3
[25] = test system: P388; experiment: Antitumor activity against mouse P388 cells allografted in PS mouse assessed as median survival time at 12.5 ug/kg relative to control; assay type: functional; procedure, shortened: as §2
[26] = test system: Mus musculus; experiment: Toxicity in PS mouse allografted with mouse P388 cells assessed as survival at 3.1 ug/kg after 4 days; assay type: organism-based; conditions: in vivo, 0.0031 mg/kg, 96 h; procedure, shortened: as §3
[27] = test system: Mus musculus; experiment: Toxicity in PS mouse allografted with mouse P388 cells assessed as survival at 25 ug/kg after 4 days; assay type: organism-based; conditions: in vivo, 0.025 mg/kg, 96 h; procedure, shortened: as §3
[28] = test system: Mus musculus; experiment: Toxicity in PS mouse allografted with mouse P388 cells assessed as change in body weight at 12.5 ug/kg relative to control; assay type: organism-based; conditions: in vivo, 0.0125 mg/kg; procedure, shortened: as §1
[29] = test system: Mus musculus; experiment: Toxicity in PS mouse allografted with mouse P388 cells assessed as survival at 6.2 ug/kg after 4 days; assay type: organism-based; conditions: in vivo, 0.0062 mg/kg, 96 h; procedure, shortened: as §3
[30] = test system: Mus musculus; experiment: Toxicity in PS mouse allografted with mouse P388 cells assessed as survival at 1.6 ug/kg after 4 days; assay type: organism-based; conditions: in vivo, 0.0016 mg/kg, 96 h; procedure, shortened: as §3
[31] = test system: Mus musculus; experiment: Toxicity in PS mouse allografted with mouse P388 cells assessed as survival at 0.8 ug/kg after 4 days; assay type: organism-based; conditions: in vivo, 0.0008 mg/kg, 96 h; procedure, shortened: as §3
[32] = test system: Mus musculus; experiment: Toxicity in PS mouse allografted with mouse P388 cells assessed as change in body weight at 0.8 ug/kg relative to control; assay type: organism-based; conditions: in vivo, 0.0008 mg/kg
Procedure, shortened: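 PS (P388 leukemia) mice, six per dose group. Toxicity read as the difference in grams between the weights of treated and control animals.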

[33] = test system: P388; experiment: Antitumor activity against mouse P388 cells allografted in PS mouse assessed as median survival time at 0.8 ug/kg relative to control; assay type: functional; procedure, shortened: as §2

## CCCS[C@]12C[C@H](OC(=O)N1)[C@@H](C)[C@@H]1O[C@@]1(C)[C@@H](OC(=O)[C@H](C)N(C)C(C)=O)CC(=O)N(C)c1cc(cc(OC)c1Cl)C/C(C)=C/C=C/[C@H]2OC
[1]
  Activity: 0.1 g
[2]
  inhibition: Active
[3]
  T/C: 114%
[4]
  Activity: -0.7 g
[5]
  Activity: Non-toxic
[6]
  Activity: Non-toxic
[7]
  Activity: -1.3 g
[8]
  T/C: 114%
[9]
  T/C: 111%
[10]
  Activity: Non-toxic
[11]
  Activity: 1 ×10⁻⁸ mol/L
[12]
  T/C: 114%
[13]
  Activity: Non-toxic
[14]
  Activity: 2.8 g
[15]
  EC50: 0.18 ng/mL (≈ 0.24 nM)

## COc1cc2cc(c1Cl)NC(=O)/C=C/C(C)=C/[C@H](C)[C@@H]1C[C@@](O)(NC(=O)O1)[C@H](OC)/C=C/C=C(\C)C2
[16]
  T/C: 95%
[17]
  T/C: 108%
[1]
  Activity: 1.2 g
[18]
  Activity: 0.7 g
[2]
  inhibition: Active
[3]
  T/C: 104%
[19]
  T/C: 87%
[20]
  Activity: 1.4 g
[21]
  Activity: 1 g
[5]
  Activity: Non-toxic
[22]
  Activity: -0.8 g
[23]
  T/C: 104%
[24]
  Activity: Non-toxic
[6]
  Activity: Non-toxic
[25]
  T/C: <80%
[7]
  Activity: 1.8 g
[9]
  T/C: 120%
[26]
  Activity: Non-toxic
[10]
  Activity: Non-toxic
[27]
  Activity: Non-toxic
[11]
  Activity: 1 ×10⁻⁸ mol/L
[28]
  Activity: 0.7 g
[12]
  T/C: 120%
[29]
  Activity: Non-toxic
[30]
  Activity: Non-toxic
[14]
  Activity: 0.8 g
[15]
  EC50: 2 ng/mL (≈ 3.87 nM)

## CCO[C@]12C[C@H](OC(=O)N1)[C@@H](C)[C@@H]1O[C@@]1(C)[C@@H](OC(=O)[C@H](C)N(C)C(=O)C(C)C)CC(=O)N(C)c1cc(cc(OC)c1Cl)C/C(C)=C/C=C/[C@H]2OC
[1]
  Activity: 0.3 g
[2]
  inhibition: Active
[3]
  T/C: 134%
[4]
  Activity: -0.9 g
[5]
  Activity: Non-toxic
[6]
  Activity: Non-toxic
[7]
  Activity: 1.3 g
[8]
  T/C: 149%
[9]
  T/C: 100%
[10]
  Activity: Non-toxic
[11]
  Activity: 1 ×10⁻⁷ mol/L
[12]
  T/C: 109%
[13]
  Activity: Non-toxic
[14]
  Activity: 3.4 g
[15]
  EC50: 1.2 ng/mL (≈ 1.6 nM)

## CCC(=O)O[C@H]1CC(=O)N(C)c2cc(cc(OC)c2Cl)C/C(C)=C/C=C/[C@@H](OC)[C@@]2(O)C[C@H](OC(=O)N2)[C@@H](C)[C@@H]2O[C@@]12C
[16]
  T/C: 131%
[17]
  T/C: 153%
[1]
  Activity: -3.5 g
[18]
  Activity: -1 g
[31]
  Activity: Non-toxic
[2]
  inhibition: Active
[3]
  T/C: <80%
[32]
  Activity: -0.5 g
[19]
  T/C: 140%
[20]
  Activity: 1.3 g
[21]
  Activity: -0.8 g
[5]
  Activity: Toxic
[22]
  Activity: -0.5 g
[23]
  T/C: 129%
[24]
  Activity: Non-toxic
[6]
  Activity: Non-toxic
[25]
  T/C: 163%
[7]
  Activity: -0.9 g
[9]
  T/C: 198%
[26]
  Activity: Non-toxic
[10]
  Activity: Toxic
[33]
  T/C: 110%
[27]
  Activity: Non-toxic
[11]
  Activity: 1 nM
[28]
  Activity: -0.3 g
[12]
  T/C: <80%
[29]
  Activity: Non-toxic
[30]
  Activity: Non-toxic
[14]
  Activity: -2 g
[15]
  EC50: 0.21 ng/mL (≈ 0.338 nM)
